Test results as given in ChEMBL document CHEMBL4706565, “Anti-glioma effects of 2-aminothiophene-3-carboxamide derivatives, ANO1 channel blockers” (Eur J Med Chem, 2020).
One block for each compound: values may come before it. Active and inactive are the calls of the source. No cut-off for these calls is given here.

Experiments:
[1] = biological target: T1, Anoctamin-1 (Homo sapiens) (UniProt Q5XXA6); assay: Inhibition of human ANO1 channel expressed in HEK293 cells at 10 uM incubated for 10 mins by FLIPR assay relative to control; type: cell-based
T1 sequence (whole entry): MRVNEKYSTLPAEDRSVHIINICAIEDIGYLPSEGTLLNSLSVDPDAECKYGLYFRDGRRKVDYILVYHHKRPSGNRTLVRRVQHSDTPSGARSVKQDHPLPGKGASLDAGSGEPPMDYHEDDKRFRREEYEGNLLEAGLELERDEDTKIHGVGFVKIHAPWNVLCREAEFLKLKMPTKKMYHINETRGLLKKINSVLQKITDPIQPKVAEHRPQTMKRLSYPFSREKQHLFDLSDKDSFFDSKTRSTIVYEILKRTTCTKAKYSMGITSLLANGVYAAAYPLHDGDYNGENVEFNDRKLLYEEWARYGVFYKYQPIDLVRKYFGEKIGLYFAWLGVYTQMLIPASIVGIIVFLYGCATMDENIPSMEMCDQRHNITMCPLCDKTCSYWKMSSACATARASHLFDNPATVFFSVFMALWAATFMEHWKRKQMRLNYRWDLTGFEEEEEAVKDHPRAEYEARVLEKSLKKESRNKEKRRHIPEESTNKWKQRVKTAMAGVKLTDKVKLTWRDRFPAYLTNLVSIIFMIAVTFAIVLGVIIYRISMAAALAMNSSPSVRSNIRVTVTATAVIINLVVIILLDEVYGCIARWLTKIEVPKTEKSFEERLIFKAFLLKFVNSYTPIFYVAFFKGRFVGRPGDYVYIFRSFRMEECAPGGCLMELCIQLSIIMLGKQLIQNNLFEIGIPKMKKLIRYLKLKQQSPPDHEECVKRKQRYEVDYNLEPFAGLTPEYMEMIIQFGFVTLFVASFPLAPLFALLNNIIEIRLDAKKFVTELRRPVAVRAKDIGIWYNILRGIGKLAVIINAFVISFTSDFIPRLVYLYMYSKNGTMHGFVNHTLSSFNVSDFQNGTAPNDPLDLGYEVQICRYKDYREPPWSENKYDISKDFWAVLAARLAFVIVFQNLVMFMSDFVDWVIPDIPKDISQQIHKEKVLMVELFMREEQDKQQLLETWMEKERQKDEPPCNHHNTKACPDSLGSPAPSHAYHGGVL
In short: (§1)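 HEK293 cells expressing human ANO1, 50,000 cells/well, plated overnight. Loaded with FLIPR Red membrane-potential dye in HEPES-buffered saline (pH 7.4) for 40-60 min at room temperature. Compound added for 10 min at room temperature, final DMSO 0.5%.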

U-251 [2] = assay: Antiproliferative activity against human U251 cells overexpressing ANO1 assessed as reduction in cell viability measured after 72 hrs by Celltiter-glo assay; type: functional
In short: (§2)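 5.0×10^3 cells/well seeded, overnight, then compounds added as 1:4 serial dilutions in DMSO; viability read after 72 h with CellTiter-Glo luminescence. GI50 from fitted dose-response curves; triplicate wells, SD from three independent experiments. DMEM for U251 and U138, MEM for U87MG, both with 10% FBS and pen/strep, 37 °C, 5% CO2.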

Anoctamin-1 [3] = biological target: T2, Anoctamin-1 (Mus musculus, UniProt Q8BHY3); assay: Inhibition of GFP-fused mouse ANO1 channel expressed in HEK293A cells assessed as inhibition of ATP-induced channel current amplitude at membrane potential of +80 mV by patch clamp electrophysiology assay; type: cell-based, HEK293-A
T2 sequence (Q8BHY3 whole entry): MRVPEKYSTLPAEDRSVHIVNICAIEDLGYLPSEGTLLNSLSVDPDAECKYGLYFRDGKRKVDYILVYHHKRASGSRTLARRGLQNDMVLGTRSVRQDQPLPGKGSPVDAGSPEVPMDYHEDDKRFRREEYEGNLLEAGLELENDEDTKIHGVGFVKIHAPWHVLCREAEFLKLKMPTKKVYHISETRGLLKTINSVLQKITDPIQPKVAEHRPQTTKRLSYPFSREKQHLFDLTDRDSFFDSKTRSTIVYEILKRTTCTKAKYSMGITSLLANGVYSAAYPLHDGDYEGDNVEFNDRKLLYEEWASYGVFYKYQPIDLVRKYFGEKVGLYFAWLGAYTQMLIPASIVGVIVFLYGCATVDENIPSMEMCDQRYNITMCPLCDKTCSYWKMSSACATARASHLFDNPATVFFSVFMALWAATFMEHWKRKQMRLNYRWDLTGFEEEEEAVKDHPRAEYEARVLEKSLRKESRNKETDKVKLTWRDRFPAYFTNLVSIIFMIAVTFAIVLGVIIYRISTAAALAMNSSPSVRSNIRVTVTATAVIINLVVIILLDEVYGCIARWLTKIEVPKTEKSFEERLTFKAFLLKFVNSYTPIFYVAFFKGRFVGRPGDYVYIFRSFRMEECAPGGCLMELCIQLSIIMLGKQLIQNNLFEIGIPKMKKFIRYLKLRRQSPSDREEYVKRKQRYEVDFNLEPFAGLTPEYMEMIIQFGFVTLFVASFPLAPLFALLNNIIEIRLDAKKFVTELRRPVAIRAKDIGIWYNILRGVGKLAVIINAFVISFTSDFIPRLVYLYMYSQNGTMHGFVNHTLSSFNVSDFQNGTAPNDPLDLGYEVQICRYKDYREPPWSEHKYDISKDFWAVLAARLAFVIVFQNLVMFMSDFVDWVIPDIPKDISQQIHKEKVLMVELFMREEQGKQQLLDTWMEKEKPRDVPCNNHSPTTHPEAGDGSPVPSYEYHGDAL
In short: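 Whole-cell recording at room temperature in HEK293A cells transfected with GFP-mANO1, GFP-mANO2 or GFP-mTTYH1. 1 s ramps from +80 to -80 mV, holding potential -10 mV. For ANO1/ANO2: pipette CsCl 146 mM with Ca-EGTA-NMDG, pH 7.3; bath NaCl-based, pH 7.3. For TTYH1: Tris-aspartate pipette (pH 7.2) and Tris-HCl bath (pH 7.4), with […] and BaCl2 added to block K+ channels, and hypotonic (220 mOsm/kg) bath. Washout recordings assessed reversibility.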

Anoctamin-1 [4] = biological target: T3, Anoctamin-1 (Homo sapiens, UniProt Q5XXA6); assay: Inhibition of human ANO1 channel expressed in HEK293 cells incubated for 10 mins by FLIPR assay; type: cell-based; in short: as §1
T3 sequence (Q5XXA6 whole entry): T1 sequence (whole entry)

U138-MG [5] = assay: Antiproliferative activity against human U138 cells overexpressing ANO1 assessed as reduction in cell viability at 100 uM measured after 72 hrs by Celltiter-glo assay; type: functional; in short: as §2
[6] = Antiproliferative activity against mouse primary astrocytes assessed as reduction in cell viability at 100 uM measured after 72 hrs by Celltiter-Glo luminescent assay; type: cell-based, Astrocyte
In short: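 Primary astrocytes isolated from adult mouse brain by a previously reported method. 5.0×10^3 cells/well, compound as 1:4 serial DMSO dilutions, CellTiter-Glo viability at 72 h.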

U-87 MG [7] = assay: Antiproliferative activity against human U87MG cells overexpressing ANO1 assessed as reduction in cell viability at 100 uM measured after 72 hrs by Celltiter-glo assay; type: functional, U-87MG ATCC; in short: as §2
U-87 MG [8] = assay: Antiproliferative activity against human U87MG cells overexpressing ANO1 assessed as reduction in cell viability measured after 72 hrs by Celltiter-glo assay; type: functional, U-87MG ATCC; in short: as §2
U138-MG [9] = assay: Antiproliferative activity against human U138 cells overexpressing ANO1 assessed as reduction in cell viability measured after 72 hrs by Celltiter-glo assay; type: functional; in short: as §2
U-251 [10] = assay: Inhibition of anchorage-independent colony formation in human U251 cells at 10 uM incubated for 14 days by crystal violet staining based soft agar colony formation assay; type: functional, cell-based; details: time 14.0 day
In short: (§3)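 Soft agar assay: 2.0×10^3 U251 cells in complete medium with 0.3% agar over a 0.6% bottom agar layer. Treated with compounds at 1-100 μM for 14 days, 37 °C, 5% CO2. Colonies stained with crystal violet for 24 h, whole wells photographed and colonies counted against DMSO control; n = 3.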

U-251 [11] = assay: Inhibition of cell invasion in human U251 cells at 10 uM incubated for 48 hrs by Boyden chamber method; type: functional
In short: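 Boyden chamber invasion: U251 cells serum-starved 24 h, then 2.5×10^5 cells seeded in 8-μm ECMatrix-coated transwells. Treated with compound at 1 or 10 μM for 48 h at 37 °C. Invasion ratio from relative fluorescence.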

U-251 [12] = assay: Inhibition of anchorage-independent colony formation in human U251 cells at 30 uM incubated for 14 days by crystal violet staining based soft agar colony formation assay; type: functional, cell-based; details: time 14.0 day; in short: as §3
U-251 [13] = assay: Inhibition of cell migration in human U251 cells at 10 uM incubated for 18 hrs by wound healing assay; type: functional
In short: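 U251 monolayer, 2.0×10^5 cells/well, plated overnight, then scratched and washed with PBS. Wound area imaged before and after incubation; migration ratio taken from migrated area. One-way ANOVA.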

U-251 [14] = assay: Inhibition of anchorage-independent colony formation in human U251 cells at 100 uM incubated for 14 days by crystal violet staining based soft agar colony formation assay; type: functional; in short: as §3
U-251 [15] = assay: Inhibition of colony formation in human U251 cells at 10 uM incubated for 14 days by crystal violet dye based assay; type: functional
In short: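 Colonies stained 24 h with crystal violet in methanol/formaldehyde/PBS, washed, extracted with 10% acetic acid and read at A570 nm. Compared against DMSO control.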

Structure (SMILES): Cc1ncsc1C(=O)NC(=S)Nc1sc2c(c1C(N)=O)CCC2
inhibition [1]: < 10%

Structure (SMILES): NC(=O)c1c(NC(=S)NC(=O)c2cccc(C(F)(F)F)c2)sc2c1CCC2
inhibition [1]: 26.7%

Structure (SMILES): COc1cc(C(=O)NC(=S)Nc2sc3c(c2C(N)=O)CCC3)cc(OC)c1OC
inhibition [1]: < 10%

Structure (SMILES): CC(C)(C)C1CCc2c(sc(N)c2C(N)=O)C1 (stereo not drawn)
GI50 (U-251 [2]): 83.2 µM
IC50 (Anoctamin-1 [3]): 2.5 µM
IC50 (Anoctamin-1 [4]): 2.95 µM
inhibition [1]: 80.1%
inhibition at 100 µM (U138-MG [5]): < 50%
inhibition at 72 h, 100 µM [6]: < 50%
inhibition at 100 µM (U-87 MG [7]): < 50%

Structure (SMILES): CC(C)(C)C1CCc2c(sc(NC(=O)c3ccccc3)c2C(N)=O)C1 (stereo not drawn)
inhibition [1]: 22%

Structure (SMILES): NC(=O)c1c(NC(=S)NC(=O)c2ccccc2)sc2c1CCCCC2
inhibition [1]: 21.1%

Structure (SMILES): NC(=O)c1c(NC(=S)NC(=O)c2cccc(Cl)c2)sc2c1CCC2
inhibition [1]: < 10%

Structure (SMILES): COc1ccc(C(=O)NC(=S)Nc2sc3c(c2C(N)=O)CCC3)cc1OC
inhibition [1]: < 10%

Structure (SMILES): NC(=O)c1ccsc1N
inhibition [1]: < 10%

Structure (SMILES): NC(=O)c1c(NC(=S)NC(=O)c2ccc(C(F)(F)F)cc2)sc2c1CCC2
inhibition [1]: < 10%

Structure (SMILES): CC(C)(C)C1CCc2c(sc(NC(=O)c3ccco3)c2C(=O)O)C1 (stereo not drawn)
GI50 (U-251 [2]): 41.9 µM
IC50 (Anoctamin-1 [3]): 1.53 µM
GI50 (U138-MG [9]): 89.4 µM
inhibition (U-251 [10]): inactive
inhibition at 10 µM (U-251 [11]): 28.3%
inhibition at 72 h, 100 µM [6]: < 50%
inhibition (U-251 [12]): inactive
inhibition at 10 µM (U-251 [13]): 34.8%
inhibition at 100 µM (U-87 MG [7]): < 50%
inhibition at 100 µM (U-251 [14]; U-251, 336 h, time 14 day): 72.7%
inhibition at 10 µM (U-251 [15]; U-251, 336 h, time 14 day): 72.7%

Structure (SMILES): COc1cc(OC)cc(C(=O)NC(=S)Nc2sc3c(c2C(N)=O)CCC3)c1
inhibition [1]: 46.1%

Now from value to compound, other results behind:

inhibition [1]: < 10%
Structure (SMILES): NC(=O)c1c(NC(=O)c2ccco2)sc2c1CCCCC2

GI50 (U-251 [2]): 70.2 µM
IC50 (Anoctamin-1 [3]): 5.66 µM
IC50 (Anoctamin-1 [4]): 3.09 µM
inhibition [1]: 70.3%
GI50 (U-87 MG [8]): 82.4 µM
Structure (SMILES): CC(C)(C)C1CCc2c(sc(NC(=S)NC(=O)c3ccccc3)c2C(N)=O)C1 (stereo not drawn)
inhibition at 100 µM (U138-MG [5]): < 50%
inhibition at 72 h, 100 µM [6]: < 50%

inhibition [1]: < 10%
Structure (SMILES): CC(C)(C)C1CCc2c(sc(NC(=O)c3ccco3)c2C(N)=O)C1 (stereo not drawn)

inhibition [1]: < 10%
Structure (SMILES): NC(=O)c1ccsc1NC(=O)c1ccccc1

GI50 (U-251 [2]): 45.3 µM
IC50 (Anoctamin-1 [3]): 0.05 µM
GI50 (U-87 MG [8]): 48 µM
Structure (SMILES): Cc1ccccc1NC(=O)c1c(NC(=O)C(F)(F)Br)sc2c1CCCCC2
GI50 (U138-MG [9]): 29.4 µM
inhibition (U-251 [10]): inactive
inhibition at 10 µM (U-251 [11]): 11.7%
inhibition at 72 h, 100 µM [6]: < 50%
inhibition at 10 µM (U-251 [13]): 16.7%
inhibition (U-251 [14]; time 14.0 day): inactive
inhibition (U-251 [15]; time 14.0 day): inactive
